Data: ChEMBL document CHEMBL1649552 (2009)
Converted amounts (≈) assume the structure as drawn.

How the values were obtained:
Type in all cases: functional
[1] = system: Staphylococcus epidermidis; test: Antibacterial activity against methicillin-resistant Staphylococcus epidermidis by CLSI M100-S17 method
[2] = system: Streptococcus pyogenes; test: Antibacterial activity against Streptococcus pyogenes assessed as intermediate isolates by CLSI M100-S17 method
How it was run: (§1)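 CLSI broth microdilution on clinical isolates, using frozen in-house-prepared panels of test and comparator agents. MICs were read after 20 to 24 h incubation at 35°C in ambient air. Susceptible/intermediate categories were assigned by CLSI M100-S17 guidelines.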

[3] = system: Staphylococcus aureus; test: Antibacterial activity against methicillin-resistant Staphylococcus aureus assessed as resistant isolates by CLSI M100-S17 method
[4] = system: Staphylococcus epidermidis; test: Antibacterial activity against methicillin-susceptible Staphylococcus epidermidis assessed as resistant isolates by CLSI M100-S17 method
[5] = system: Staphylococcus epidermidis; test: Antibacterial activity against methicillin-resistant Staphylococcus epidermidis assessed as resistant isolates by CLSI M100-S17 method
[6] = system: Staphylococcus epidermidis; test: Antibacterial activity against methicillin-resistant Staphylococcus epidermidis assessed as susceptible isolates by CLSI M100-S17 method
[7] = system: Staphylococcus aureus; test: Antibacterial activity against methicillin-susceptible Staphylococcus aureus by CLSI M100-S17 method
[8] = system: Staphylococcus aureus; test: Antibacterial activity against methicillin-susceptible Staphylococcus aureus assessed as resistant isolates by CLSI M100-S17 method
[9] = system: Enterococcus faecalis; test: Antibacterial activity against Enterococcus faecalis by CLSI M100-S17 method
[10] = system: Streptococcus agalactiae; test: Antibacterial activity against Streptococcus agalactiae assessed as resistant isolates by CLSI M100-S17 method
How it was run: (§2)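 Clinical isolates were tested by CLSI broth microdilution in frozen, in-house-prepared 96-well panels of the test agent and comparator agents. MICs were read and classed as susceptible, intermediate or resistant using CLSI M100-S17 breakpoints. The value is the share of isolates in each category.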

[11] = system: Streptococcus pyogenes; test: Antibacterial activity against Streptococcus pyogenes assessed as susceptible isolates by CLSI M100-S17 method; how it was run: as §1
[12] = system: Staphylococcus epidermidis; test: Antibacterial activity against methicillin-susceptible Staphylococcus epidermidis assessed as susceptible isolates by CLSI M100-S17 method
[13] = system: Enterococcus faecium; test: Antibacterial activity against Enterococcus faecium by CLSI M100-S17 method
[14] = system: Staphylococcus epidermidis; test: Antibacterial activity against methicillin-susceptible Staphylococcus epidermidis by CLSI M100-S17 method
[15] = system: Streptococcus agalactiae; test: Antibacterial activity against Streptococcus agalactiae assessed as susceptible isolates by CLSI M100-S17 method; how it was run: as §1
[16] = system: Streptococcus agalactiae; test: Antibacterial activity against Streptococcus agalactiae assessed as intermediate isolates by CLSI M100-S17 method; how it was run: as §1
[17] = system: Staphylococcus aureus; test: Antibacterial activity against methicillin-resistant Staphylococcus aureus by CLSI M100-S17 method
[18] = system: Staphylococcus aureus; test: Antibacterial activity against methicillin-resistant Staphylococcus aureus assessed as intermediate isolates by CLSI M100-S17 method
[19] = system: Staphylococcus aureus; test: Antibacterial activity against methicillin-resistant Staphylococcus aureus assessed as susceptible isolates by CLSI M100-S17 method
[20] = system: Streptococcus pyogenes; test: Antibacterial activity against Streptococcus pyogenes assessed as resistant isolates by CLSI M100-S17 method; how it was run: as §2
[21] = system: Staphylococcus aureus; test: Antibacterial activity against methicillin-susceptible Staphylococcus aureus assessed as susceptible isolates by CLSI M100-S17 method
[22] = system: Staphylococcus aureus; test: Antibacterial activity against methicillin-susceptible Staphylococcus aureus assessed as intermediate isolates by CLSI M100-S17 method
[23] = system: Staphylococcus epidermidis; test: Antibacterial activity against methicillin-susceptible Staphylococcus epidermidis assessed as intermediate isolates by CLSI M100-S17 method
[24] = system: Streptococcus agalactiae; test: Antibacterial activity against Streptococcus agalactiae by CLSI M100-S17 method
[25] = system: Enterococcus faecalis; test: Antibacterial activity against Enterococcus faecalis assessed as susceptible isolates by CLSI M100-S17 method
[26] = system: Enterococcus faecium; test: Antibacterial activity against Enterococcus faecium assessed as resistant isolates by CLSI M100-S17 method
[27] = system: Streptococcus pneumoniae; test: Antibacterial activity against Streptococcus pneumoniae assessed as susceptible isolates by CLSI M100-S17 method; how it was run: as §1
[28] = system: Enterococcus faecium; test: Antibacterial activity against Enterococcus faecium assessed as intermediate isolates by CLSI M100-S17 method
[29] = system: Enterococcus faecalis; test: Antibacterial activity against Enterococcus faecalis assessed as intermediate isolates by CLSI M100-S17 method
[30] = system: Streptococcus pneumoniae; test: Antibacterial activity against Streptococcus pneumoniae by CLSI M100-S17 method
[31] = system: Streptococcus pyogenes; test: Antibacterial activity against Streptococcus pyogenes by CLSI M100-S17 method
[32] = system: Enterococcus faecium; test: Antibacterial activity against Enterococcus faecium assessed as susceptible isolates by CLSI M100-S17 method
[33] = system: Enterococcus faecalis; test: Antibacterial activity against Enterococcus faecalis assessed as resistant isolates by CLSI M100-S17 method
[34] = system: Klebsiella pneumoniae; test: Antibacterial activity against Klebsiella pneumoniae assessed as intermediate isolates by CLSI M100-S17 method
[35] = system: Escherichia coli; test: Antibacterial activity against Escherichia coli assessed as intermediate isolates by CLSI M100-S17 method
[36] = system: Acinetobacter baumannii; test: Antibacterial activity against Acinetobacter baumannii assessed as susceptible isolates by CLSI M100-S17 method
[37] = system: Enterobacter cloacae; test: Antibacterial activity against Enterobacter cloacae assessed as intermediate isolates by CLSI M100-S17 method
[38] = system: Pseudomonas aeruginosa; test: Antibacterial activity against Pseudomonas aeruginosa by CLSI M100-S17 method
[39] = system: Proteus mirabilis; test: Antibacterial activity against Proteus mirabilis by CLSI M100-S17 method
[40] = system: Acinetobacter baumannii; test: Antibacterial activity against Acinetobacter baumannii by CLSI M100-S17 method
[41] = system: Proteus mirabilis; test: Antibacterial activity against Proteus mirabilis assessed as intermediate isolates by CLSI M100-S17 method
[42] = system: Stenotrophomonas maltophilia; test: Antibacterial activity against Stenotrophomonas maltophilia by CLSI M100-S17 method
[43] = system: Serratia marcescens; test: Antibacterial activity against Serratia marcescens by CLSI M100-S17 method
[44] = system: Proteus mirabilis; test: Antibacterial activity against Proteus mirabilis assessed as susceptible isolates by CLSI M100-S17 method
[45] = system: Pseudomonas aeruginosa; test: Antibacterial activity against Pseudomonas aeruginosa assessed as intermediate isolates by CLSI M100-S17 method
[46] = system: Klebsiella oxytoca; test: Antibacterial activity against Klebsiella oxytoca by CLSI M100-S17 method
[47] = system: Serratia marcescens; test: Antibacterial activity against Serratia marcescens assessed as susceptible isolates by CLSI M100-S17 method
[48] = system: Klebsiella oxytoca; test: Antibacterial activity against Klebsiella oxytoca assessed as intermediate isolates by CLSI M100-S17 method
[49] = system: Moraxella catarrhalis; test: Antibacterial activity against Moraxella catarrhalis by CLSI M100-S17 method
[50] = system: Acinetobacter baumannii; test: Antibacterial activity against Acinetobacter baumannii assessed as resistant isolates by CLSI M100-S17 method
[51] = system: Klebsiella pneumoniae; test: Antibacterial activity against Klebsiella pneumoniae by CLSI M100-S17 method
[52] = system: Enterobacter cloacae; test: Antibacterial activity against Enterobacter cloacae by CLSI M100-S17 method
[53] = system: Serratia marcescens; test: Antibacterial activity against Serratia marcescens assessed as intermediate isolates by CLSI M100-S17 method
[54] = system: Acinetobacter baumannii; test: Antibacterial activity against Acinetobacter baumannii assessed as intermediate isolates by CLSI M100-S17 method
[55] = system: Escherichia coli; test: Antibacterial activity against Escherichia coli assessed as susceptible isolates by CLSI M100-S17 method
[56] = system: Klebsiella pneumoniae; test: Antibacterial activity against Klebsiella pneumoniae assessed as susceptible isolates by CLSI M100-S17 method
[57] = system: Klebsiella oxytoca; test: Antibacterial activity against Klebsiella oxytoca assessed as susceptible isolates by CLSI M100-S17 method
[58] = system: Escherichia coli; test: Antibacterial activity against Escherichia coli by CLSI M100-S17 method
[59] = system: Pseudomonas aeruginosa; test: Antibacterial activity against Pseudomonas aeruginosa assessed as resistant isolates by CLSI M100-S17 method
[60] = system: Pseudomonas aeruginosa; test: Antibacterial activity against Pseudomonas aeruginosa assessed as susceptible isolates by CLSI M100-S17 method
[61] = system: Enterobacter cloacae; test: Antibacterial activity against Enterobacter cloacae assessed as susceptible isolates by CLSI M100-S17 method

Structure (SMILES): CCC[C@@H]1C[C@@H](C(=O)N[C@@H]([C@H]2O[C@H](SC)[C@H](O)[C@@H](O)[C@H]2O)[C@H](C)Cl)N(C)C1 [CLINDAMYCIN]
- MIC50 [1]: > 8 µg/mL
- Activity [2]: 0%
- Activity [3]: 61.8%
- Activity [4]: 38.9%
- Activity [5]: 90%
- Activity [6]: 10%
- MIC50 [7]: ≤ 0.12 µg/mL
- MIC90 [7]: ≤ 0.12 µg/mL
- Activity [8]: 8.6%
- MIC50 [9]: > 8 µg/mL
- MIC90 [9]: > 8 µg/mL
- Activity [10]: 12.5%
- Activity [11]: 97.3%
- Activity [12]: 61.1%
- MIC50 [13]: > 8 µg/mL
- MIC90 [13]: > 8 µg/mL
- MIC50 [14]: ≤ 0.12 µg/mL
- MIC90 [14]: > 8 µg/mL
- Activity [15]: 85.2%
- Activity [16]: 2.3%
- MIC50 [17]: > 8 µg/mL
- MIC90 [17]: > 8 µg/mL
- Activity [18]: 0.3%
- Activity [19]: 37.9%
- Activity [20]: 2.7%
- Activity [21]: 91%
- Activity [22]: 0.4%
- Activity [23]: 0%
- MIC50 [24]: ≤ 0.06 µg/mL
- MIC90 [24]: > 8 µg/mL

Structure (SMILES): CC(=O)NC[C@H]1CN(c2ccc(N3CCOCC3)c(F)c2)C(=O)O1 [LINEZOLID]
- MIC50 [1]: 1 µg/mL (≈ 2.96 µM)
- MIC90 [1]: 1 µg/mL (≈ 2.96 µM)
- Activity [25]: 98.7%
- Activity [26]: 0%
- Activity [27]: 100%
- Activity [28]: 8.6%
- Activity [29]: 1.3%
- MIC50 [7]: 2 µg/mL (≈ 5.93 µM)
- MIC90 [7]: 2 µg/mL (≈ 5.93 µM)
- MIC50 [9]: 2 µg/mL (≈ 5.93 µM)
- MIC90 [9]: 2 µg/mL (≈ 5.93 µM)
- MIC50 [30]: 0.5 µg/mL (≈ 1.48 µM)
- MIC90 [30]: 1 µg/mL (≈ 2.96 µM)
- MIC50 [31]: 1 µg/mL (≈ 2.96 µM)
- MIC90 [31]: 1 µg/mL (≈ 2.96 µM)
- Activity [11]: 100%
- Activity [12]: 100%
- Activity [32]: 91.4%
- MIC50 [13]: 2 µg/mL (≈ 5.93 µM)
- MIC90 [13]: 2 µg/mL (≈ 5.93 µM)
- MIC50 [14]: 0.5 µg/mL (≈ 1.48 µM)
- MIC90 [14]: 1 µg/mL (≈ 2.96 µM)
- Activity [15]: 100%
- MIC50 [17]: 2 µg/mL (≈ 5.93 µM)
- MIC90 [17]: 4 µg/mL (≈ 11.9 µM)
- Activity [33]: 0%
- Activity [21]: 100%
- Activity [22]: 0%
- Activity [23]: 0%
- MIC50 [24]: 1 µg/mL (≈ 2.96 µM)
- MIC90 [24]: 1 µg/mL (≈ 2.96 µM)

Structure (SMILES): C[C@@H](O)[C@H]1C(=O)N2C(C(=O)O)=C(S[C@@H]3CN[C@H](C(=O)N(C)C)C3)[C@H](C)[C@H]12 [MEROPENEM]
- Activity [34]: 0%
- Activity [35]: 0%
- Activity [36]: 92%
- Activity [37]: 0%
- MIC50 [38]: 0.5 µg/mL (≈ 1.3 µM)
- MIC90 [38]: 8 µg/mL (≈ 20.9 µM)
- MIC50 [39]: ≤ 0.06 µg/mL
- MIC90 [39]: ≤ 0.06 µg/mL
- MIC50 [40]: 0.5 µg/mL (≈ 1.3 µM)
- MIC90 [40]: 4 µg/mL (≈ 10.4 µM)
- Activity [41]: 0%
- MIC50 [42]: > 64 µg/mL
- MIC90 [42]: > 64 µg/mL
- MIC50 [43]: ≤ 0.06 µg/mL
- MIC90 [43]: ≤ 0.06 µg/mL
- Activity [44]: 100%
- Activity [45]: 4.1%
- MIC50 [46]: ≤ 0.06 µg/mL
- MIC90 [46]: ≤ 0.06 µg/mL
- Activity [47]: 100%
- Activity [48]: 0%
- MIC [49]: ≤ 0.06 µg/mL
- MIC50 [49]: ≤ 0.06 µg/mL
- MIC90 [49]: ≤ 0.06 µg/mL
- Activity [50]: 8%
- MIC50 [51]: ≤ 0.06 µg/mL
- MIC90 [51]: ≤ 0.06 µg/mL
- MIC50 [52]: ≤ 0.06 µg/mL
- MIC90 [52]: ≤ 0.06 µg/mL
- Activity [53]: 0%
- Activity [54]: 0%
- Activity [55]: 100%
- Activity [56]: 100%
- Activity [57]: 100%
- MIC50 [58]: ≤ 0.06 µg/mL
- MIC90 [58]: ≤ 0.06 µg/mL
- Activity [59]: 8.1%
- Activity [60]: 87.8%
- Activity [61]: 100%
